Test results: ChEMBL document CHEMBL1158424, “Design, synthesis and biological investigation of certain pyrazole-3-carboxylic acid derivatives as novel carriers for nitric oxide” (Bioorg Med Chem, 2009)
≈ marks a conversion by molar mass, not a printed value. Calls of active or inactive are those of the source. No cut-off for these calls is given here.

Legend:
[1] = system: Rattus norvegicus; assay: Antiinflammatory activity in albino rat assessed as inhibition of carrageenan-induced paw edema at 100 mg/kg, po administered 30 mins prior to carrageenan challenge measured after 5 hrs; type: functional
Outline: (§1)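 Male albino rats, 140–150 g, groups of 5, acclimatized 3 days, water only on the last day. Oral dosing in carboxymethylcellulose vehicle 30 min before subplantar 1% carrageenan (0.1 mL) into one hind paw; contralateral paw given saline. Paw thickness by digital plethysmometer at 0–5 h. Percent inhibition from difference between paws, treated versus vehicle control; indomethacin reference; mean ± SEM.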

[2] = system: Rattus norvegicus; assay: Gastrointestinal toxicity in albino rat assessed as incidence of gastric ulceration at 100 mg/kg, po by histopathological study; type: organism-based, Stomach; parameters: dose 100 mg/kg, route oral; settings: in vivo
Outline: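 Gastric sections dewaxed, rehydrated, stained with haematoxylin 5–7 min, differentiated in 1% HCl in 70% alcohol, stained with 1% eosin 10 min, dehydrated, cleared in xylene, mounted and examined by light microscopy.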

[3] = system: Staphylococcus aureus; assay: Antibacterial activity against Staphylococcus aureus NCTC 6571 after 24 hrs by agar cup diffusion method; type: functional
Outline: (§2)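 Nutrient agar seeded with culture, poured 3–4 mm; six 10 mm cups per plate, one as DMF solvent control. Compounds dissolved in DMF (stock 1 mg/mL), two-fold serial dilutions 32–512 µg/mL, 0.1 mL per cup. Incubation 24 h at 37 °C; inhibition zone diameter read in mm. MIC taken as intercept of log concentration versus zone diameter plot; ciprofloxacin reference.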

[4] = system: Rattus norvegicus; assay: Antiinflammatory activity in albino rat assessed as inhibition of carrageenan-induced paw edema at 100 mg/kg, po administered 30 mins prior to carrageenan challenge measured after 3 hrs; type: functional; outline: as §1
[5] = system: Rattus norvegicus; assay: Antiinflammatory activity in albino rat assessed as inhibition of carrageenan-induced paw edema at 100 mg/kg, po administered 30 mins prior to carrageenan challenge measured after 4 hrs; type: functional; outline: as §1
[6] = system: Rattus norvegicus; assay: Antiinflammatory activity in albino rat assessed as inhibition of carrageenan-induced paw edema at 100 mg/kg, po administered 30 mins prior to carrageenan challenge measured after 2 hrs; type: functional; outline: as §1
[7] = system: Rattus norvegicus; assay: Antiinflammatory activity in albino rat assessed as inhibition of carrageenan-induced paw edema at 100 mg/kg, po administered 30 mins prior to carrageenan challenge measured after 1 hr; type: functional; outline: as §1
[8] = system: Rattus norvegicus; assay: Gastrointestinal toxicity in albino rat assessed as ulcer index at 100 mg/kg, po; type: organism-based; parameters: dose 100 mg/kg, route oral; settings: in vivo
Outline: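 Rats from the paw edema study killed by ether overdose; stomachs removed, opened and examined for visible lesions. Each lesion scored 0–5 by length (0 none, 1 petechiae, 2 <1 mm, 3 1–2 mm, 4 2–4 mm, 5 >4 mm erosions). Scores summed per rat; group ulcer index is the mean lesion score.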

[9] = system: Escherichia coli; assay: Antibacterial activity against Escherichia coli C-600 after 24 hrs by agar cup diffusion method; type: functional; outline: as §2
[10] = system: Rattus norvegicus; assay: Gastroprotective activity in albino rat assessed as preventive index at 100 mg/kg, po; type: functional
Outline: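 Preventive index = (UI of ulcered group − UI of treated group)/UI of ulcered group × 100. UI from lesion scoring (0–5 by erosion length) of stomachs of rats from the paw edema study.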

[11] = system: Bacillus subtilis; assay: Antibacterial activity against Bacillus subtilis after 24 hrs by agar cup diffusion method; type: functional; outline: as §2
[12] = system: Pseudomonas aeruginosa; assay: Antibacterial activity against Pseudomonas aeruginosa after 24 hrs by agar cup diffusion method; type: functional; outline: as §2
[13] = Nitric oxide release in phosphate buffer at pH 7.4 after 1 hr by Griess diazotization reaction method in presence of L-cysteine; parameters: concentration or dose not given beside the values
Outline: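 Incubation in pH 7.4 phosphate buffer with L-cysteine for 1 h at 37 °C. Then 1 mL of mixture treated with Griess reagent (sulfanilamide, N-naphthylethylenediamine, phosphoric acid); absorbance read at 540 nm after 25 min. Nitrite quantified against sodium nitrite standard curve; % release = found/theoretical NO × 100.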

Structure (SMILES) | MIC [3] | MIC ([9]; C-600, 24 h) | MIC [11] | MIC [12] | MIC [9] | MIC ([3]; NCTC 6571, 24 h) | inhibition in vivo at 100 mg/kg [1] | Activity [2] | inhibition in vivo at 100 mg/kg [4] | inhibition in vivo at 100 mg/kg [5] | inhibition in vivo at 100 mg/kg [6] | inhibition in vivo at 100 mg/kg [7] | UI [8] | PI [10] | Activity [13]
O=C(c1ccccc1)c1c(C(=O)N2CCN(C(=O)CO[N+](=O)[O-])CC2)nn(-c2ccccc2)c1-c1ccccc1 | inactive | 64 µg/mL (≈ 119 µM) | 2.45 µg/mL (≈ 4.54 µM) | 93.3 µg/mL (≈ 173 µM) | – | – | 68.1% | Non-toxic | 43% | 45.6% | 30% | 45.5% | 5.5 | 76.08% | 13.8%
COc1ccc2c(c1)c(CC(=O)O)c(C)n2C(=O)c1ccc(Cl)cc1 [INDOMETHACIN] | – | – | – | – | – | – | – | – | – | – | – | – | 69.5 | – | –
O=C(Nc1ccc(S(=O)(=O)Nc2ncccn2)cc1)c1nn(-c2ccccc2)c(-c2ccccc2)c1C(=O)c1ccccc1 | inactive | – | 47 µg/mL (≈ 78.3 µM) | 44.3 µg/mL (≈ 73.8 µM) | inactive | – | 41.2% | – | 25% | 27% | 18.2% | 18.2% | 9.3 | – | –
O=C(c1ccccc1)c1c(C(=O)N2CCNCC2)nn(-c2ccccc2)c1-c1ccccc1 | inactive | 1.92 µg/mL (≈ 4.4 µM) | 2.18 µg/mL (≈ 4.99 µM) | 84.5 µg/mL (≈ 194 µM) | – | – | 66.7% | Toxic | 28.6% | 51.5% | 41.7% | 35% | 23 | – | –
COc1ccc(NC(=O)c2nn(-c3ccccc3)c(-c3ccccc3)c2C(=O)c2ccccc2)cc1 | inactive | 4.5 µg/mL (≈ 9.5 µM) | 43.8 µg/mL (≈ 92.5 µM) | 22.9 µg/mL (≈ 48.4 µM) | – | – | 52.9% | – | 28.3% | 43% | 42.5% | 40% | 33.3 | – | –
CC(=O)c1ccc(NC(=O)c2nn(-c3ccccc3)c(-c3ccccc3)c2C(=O)c2ccccc2)cc1 | inactive | 39.9 µg/mL (≈ 82.2 µM) | 1.75 µg/mL (≈ 3.6 µM) | 32.4 µg/mL (≈ 66.7 µM) | – | – | 61.8% | – | 45% | 47.6% | 45.5% | 29.1% | 11 | – | –
C/C(=N\O)c1ccc(NC(=O)c2nn(-c3ccccc3)c(-c3ccccc3)c2C(=O)c2ccccc2)cc1 | inactive | 1.62 µg/mL (≈ 3.24 µM) | 90.4 µg/mL (≈ 181 µM) | 27.2 µg/mL (≈ 54.4 µM) | – | – | 62.3% | – | 33.3% | 51.5% | 33.3% | 16.4% | 4 | – | 11.6%
O=C(c1ccccc1)c1c(C(=O)N2CCN(C(=O)CCl)CC2)nn(-c2ccccc2)c1-c1ccccc1 | inactive | 1.37 µg/mL (≈ 2.67 µM) | 11.2 µg/mL (≈ 21.8 µM) | 61.5 µg/mL (≈ 120 µM) | – | – | – | – | – | – | – | – | – | – | –
O=C(O)c1cn(C2CC2)c2cc(N3CCNCC3)c(F)cc2c1=O [CIPROFLOXACIN] | – | 1.2 µg/mL (≈ 3.62 µM) | 0.61 µg/mL (≈ 1.84 µM) | 30.8 µg/mL (≈ 93 µM) | – | 52.4 µg/mL (≈ 158 µM) | – | – | – | – | – | – | – | – | –
O=C(Nc1ccc(S(=O)(=O)Nc2ncccn2)cc1)c1nn(-c2ccccc2)c(-c2ccccc2)c1/C(=N/O)c1ccccc1 | inactive | 30.9 µg/mL (≈ 50.1 µM) | 54.7 µg/mL (≈ 88.8 µM) | 23.3 µg/mL (≈ 37.9 µM) | – | – | 56.5% | – | 31.7% | 51.5% | 26.7% | 16.4% | 7.6 | – | 7.4%
O=C(O)c1ccc(NC(=O)c2nn(-c3ccccc3)c(-c3ccccc3)c2C(=O)c2ccccc2)cc1 | – | 30.9 µg/mL (≈ 63.4 µM) | 34.8 µg/mL (≈ 71.4 µM) | 25.3 µg/mL (≈ 52 µM) | – | 64 µg/mL (≈ 131 µM) | 46.4% | – | 27% | 41.2% | 25% | 23.6% | 17 | – | –
O=C(Nc1ccc(Cl)cc1)c1nn(-c2ccccc2)c(-c2ccccc2)c1C(=O)c1ccccc1 | inactive | – | inactive | 25.1 µg/mL (≈ 52.5 µM) | inactive | – | 55.9% | Toxic | 35% | 36.5% | 40% | 45.5% | 20.3 | – | –

The remaining compounds from weak to strong by MIC [12], led by results:

MIC [3] | MIC ([9]; C-600, 24 h) | MIC [11] | MIC [12] | MIC [9] | MIC ([3]; NCTC 6571, 24 h) | Structure (SMILES) | inhibition in vivo at 100 mg/kg [1] | Activity [2] | inhibition in vivo at 100 mg/kg [4] | inhibition in vivo at 100 mg/kg [5] | inhibition in vivo at 100 mg/kg [6] | inhibition in vivo at 100 mg/kg [7] | UI [8] | PI [10] | Activity [13]
– | 2.8 µg/mL (≈ 5.57 µM) | 29.5 µg/mL (≈ 58.7 µM) | 13.6 µg/mL (≈ 27.1 µM) | – | 50.5 µg/mL (≈ 100 µM) | O=C(O)c1ccc(NC(=O)c2nn(-c3ccccc3)c(-c3ccccc3)c2/C(=N/O)c2ccccc2)cc1 | 81.2% | – | 47.6% | 61.8% | 45% | 45.5% | 8.5 | – | 9.3%
inactive | 15.3 µg/mL (≈ 33.4 µM) | 21.7 µg/mL (≈ 47.4 µM) | 11.3 µg/mL (≈ 24.7 µM) | – | – | O=C(OCCO[N+](=O)[O-])c1nn(-c2ccccc2)c(-c2ccccc2)c1C(=O)c1ccccc1 | 71% | – | 47.6% | 58.8% | 35% | 29.1% | 7.5 | – | 7.1%
– | 14.1 µg/mL (≈ 28.6 µM) | 5.82 µg/mL (≈ 11.8 µM) | 10.3 µg/mL (≈ 20.9 µM) | – | 90.4 µg/mL (≈ 183 µM) | O=C(Nc1ccc(Cl)cc1)c1nn(-c2ccccc2)c(-c2ccccc2)c1/C(=N/O)c1ccccc1 | 60.9% | Non-toxic | 47.6% | 55.9% | 23.3% | 23.6% | 7.5 | – | 7.8%
inactive | 2.88 µg/mL (≈ 5.9 µM) | 43.9 µg/mL (≈ 89.8 µM) | 9.7 µg/mL (≈ 19.9 µM) | – | – | COc1ccc(NC(=O)c2nn(-c3ccccc3)c(-c3ccccc3)c2/C(=N/O)c2ccccc2)cc1 | 56.5% | – | 36.5% | 51.5% | 25% | 30.9% | 8.5 | 74% | 8%
inactive | 28.6 µg/mL (≈ 60.6 µM) | 2.87 µg/mL (≈ 6.07 µM) | 7.99 µg/mL (≈ 16.9 µM) | – | – | Cc1ccc(NC(=O)c2nn(-c3ccccc3)c(-c3ccccc3)c2/C(=N/O)c2ccccc2)cc1 | 82.6% | – | 36.5% | 45.6% | 20% | 12.7% | 3 | – | 10.1%
inactive | 24 µg/mL (≈ 50.6 µM) | 47.5 µg/mL (≈ 99.9 µM) | 6.04 µg/mL (≈ 12.7 µM) | – | – | O=C(OCCBr)c1nn(-c2ccccc2)c(-c2ccccc2)c1C(=O)c1ccccc1 | 52.2% | – | 30.2% | 41.2% | 28.4% | 25.4% | 11 | – | –
inactive | 16.1 µg/mL (≈ 35.3 µM) | 33.8 µg/mL (≈ 73.9 µM) | 4.3 µg/mL (≈ 9.4 µM) | – | – | Cc1ccc(NC(=O)c2nn(-c3ccccc3)c(-c3ccccc3)c2C(=O)c2ccccc2)cc1 | 51.2% | – | 28.3% | 30.2% | 29.1% | 42.5% | 4 | – | –
inactive | 16.1 µg/mL (≈ 43.7 µM) | 10.8 µg/mL (≈ 29.2 µM) | 1.92 µg/mL (≈ 5.21 µM) | – | – | O=C(O)c1nn(-c2ccccc2)c(-c2ccccc2)c1C(=O)c1ccccc1 | 56.6% | – | 36.5% | 51.5% | 35% | 32.7% | 8 | – | –
inactive | 7.95 µg/mL (≈ 19.3 µM) | 3.88 µg/mL (≈ 9.41 µM) | 1.29 µg/mL (≈ 3.13 µM) | – | – | O=C(OCCO)c1nn(-c2ccccc2)c(-c2ccccc2)c1C(=O)c1ccccc1 | 71.7% | – | 66.4% | 68.6% | 51.5% | 19.7% | 9 | – | –
